We go through 30 molecules from ChEMBL document CHEMBL2177000, “Pharmacokinetic optimization of class-selective histone deacetylase inhibitors and identification of associated candidate predictive biomarkers of hepatocellular carcinoma tumor response” (J Med Chem, 2012).

A short description of series [1]: Clearance in mouse liver microsomes at 1 uM incubated for 10 mins by LC-MS/MS method. Format: ADME, Microsome. The method in brief: (§1)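 Liver microsomes (human or mouse, 0.5 mg/mL) in 100 mM potassium phosphate pH 7.4 with 1 μM compound, prewarmed 10 min at 37 °C, started with NADPH (10 mM); stopped at 0, 3, 6, 9, 15, 30 min with ice-cold methanol containing tolbutamide internal standard; LC-MS/MS. Hepatic clearance (mL/min/kg) calculated from intrinsic clearance.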
In general terms: Liver microsomes are a subcellular fraction often used to study metabolism.

Series [2] in a line: Clearance in human liver microsomes at 1 uM incubated for 10 mins by LC-MS/MS method. Format: ADME, Microsome. The method, boiled down:
as §1

The target in series [3] is Histone deacetylase (Homo sapiens) (UniProt Q13547+O15379+Q9UBN7+Q92769+Q9UQL6+Q8WUI4+Q9BY41+Q96DB2+P56524+Q9UKV0+Q969S8). As to the kind of experiment: Inhibition of Class 1 histone deacetylase in human HeLa cells assessed as induction in p21 protein expression at 3 uM incubated for 16 hrs by luciferase reporter gene assay relative to HDAC inhibitor entinostat. The series is classed as cell-based. Set-up: scale not given: the % may be the effect or the level left.

Molecules are shown by their SMILES.

For `CN1C[C@H](C(=O)Nc2ccc(C(F)(F)F)cc2)[C@@H](c2ccc(/C=C/C(=O)Nc3ccccc3N)cc2)C1` (racemic), the CLhep predicted at 1 µM was 1.38 L/h/kg in series [1] and 0.36 L/h/kg in series [2]. Also, in series [3], the Activity came to 10%.
Taken in the same sequence, the figures for `COCCN1C[C@H](C(=O)Nc2ccc(Cl)cc2)[C@@H](c2ccc(/C=C/C(=O)Nc3ccccc3N)cc2)C1` (racemic) were 4.32 L/h/kg, 0.36 L/h/kg and 250%.
As to `CN1C[C@H](C(=O)Nc2ccc(C#N)cc2)[C@@H](c2ccc(/C=C/C(=O)Nc3ccccc3N)cc2)C1` (racemic), the CLhep predicted at 1 µM was 2.1 L/h/kg in series [1] and 0.06 L/h/kg in series [2]. In addition, the Activity in series [3] was determined as 80%.
In the case of `CN1C[C@H](C(=O)NC2CCCC2)[C@@H](c2ccc(/C=C/C(=O)Nc3ccccc3N)cc2)C1` (racemic), the CLhep predicted at 1 µM in series [1] is 3.66 L/h/kg; in series [2] it was 0.54 L/h/kg. For the same molecule, the Activity in series [3] is 180%.
Taken in the same sequence, the figures for `Cc1cc(NC(=O)[C@H]2CN(C)C[C@@H]2c2ccc(/C=C/C(=O)Nc3ccccc3N)cc2)ccc1F` (racemic) were 3.72 L/h/kg, 0.9 L/h/kg and 200%.
On to `COc1ccc(NC(=O)[C@H]2CN(C)C[C@@H]2c2ccc(/C=C/C(=O)Nc3ccccc3N)cc2)cc1` (racemic), for which the CLhep predicted at 1 µM is 3.24 L/h/kg in series [1] and 0.84 L/h/kg in series [2]. Also, the Activity in series [3] was 170%.
Taken in the same sequence, the figures for `CC(C)c1ccc(NC(=O)[C@H]2CN(C)C[C@@H]2c2ccc(/C=C/C(=O)Nc3ccccc3N)cc2)cc1` (racemic) were 3.24 L/h/kg, 0.6 L/h/kg and 70%.
Taken in the same sequence, the figures for `CCN(CC)C(=O)N1C[C@H](C(=O)Nc2ccc(Cl)cc2)[C@@H](c2ccc(/C=C/C(=O)Nc3ccccc3N)cc2)C1` (racemic) were 4.98 L/h/kg, 1.14 L/h/kg and 90%.
Take `CN1C[C@H](C(=O)Nc2ccncc2)[C@@H](c2ccc(/C=C/C(=O)Nc3ccccc3N)cc2)C1` (racemic): in series [3], the Activity is 50%.
`Nc1ccccc1NC(=O)/C=C/c1ccc([C@H]2CN(c3ncccn3)C[C@@H]2C(=O)Nc2ccc(Cl)cc2)cc1` (racemic): the CLhep predicted at 1 µM in series [1] was 2.64 L/h/kg; in series [2] it was 0.66 L/h/kg. In series [3], the Activity turned out to be 120%.
Taken in the same sequence, the figures for `CN1C[C@H](C(=O)Nc2ccc(C3CC3)cc2)[C@@H](c2ccc(/C=C/C(=O)Nc3ccccc3N)cc2)C1` (racemic) were 3.6 L/h/kg, 0.72 L/h/kg and 60%.
Taken in the same sequence, the figures for `Nc1ccccc1NC(=O)/C=C/c1ccc([C@H]2CN(CC(F)F)C[C@@H]2C(=O)Nc2ccc(Cl)cc2)cc1` (racemic) were 2.94 L/h/kg, 0.96 L/h/kg and 90%.
The corresponding values for `CN1C[C@H](C(=O)Nc2ccc(Cl)cn2)[C@@H](c2ccc(/C=C/C(=O)Nc3ccccc3N)cc2)C1` (racemic) are 1.86 L/h/kg, 0.78 L/h/kg and 150%.
With `Nc1ccccc1NC(=O)/C=C/c1ccc([C@H]2CN(Cc3ccccc3)C[C@@H]2C(=O)Nc2ccc(Cl)cc2)cc1` (racemic), the CLhep predicted at 1 µM is 4.86 L/h/kg in series [1] and 0.18 L/h/kg in series [2]. The Activity in series [3] amounted to 70%.
Taken in the same sequence, the figures for `CC(C)NC(=O)[C@H]1CN(C)C[C@@H]1c1ccc(/C=C/C(=O)Nc2ccccc2N)cc1` (racemic) were 0.72 L/h/kg, 0.48 L/h/kg and 70%.
Taken in the same sequence, the figures for `CCNC(=O)N1C[C@H](C(=O)Nc2ccc(Cl)cc2)[C@@H](c2ccc(/C=C/C(=O)Nc3ccccc3N)cc2)C1` (racemic) were 1.5 L/h/kg, 0.54 L/h/kg and 40%.
Taken in the same sequence, the figures for `CN1C[C@H](C(=O)Nc2cccc(Cl)c2)[C@@H](c2ccc(/C=C/C(=O)Nc3ccccc3N)cc2)C1` (racemic) were 3.48 L/h/kg, 0.42 L/h/kg and 230%.
In the case of `CCN1C[C@H](C(=O)Nc2ccc(Cl)cc2)[C@@H](c2ccc(/C=C/C(=O)Nc3ccccc3N)cc2)C1` (racemic), the CLhep predicted at 1 µM in series [1] is 2.1 L/h/kg; in series [2] it was 0.72 L/h/kg. The Activity in series [3] was determined as 170%.
The corresponding values for `Nc1ccccc1NC(=O)/C=C/c1ccc([C@H]2CN(CCF)C[C@@H]2C(=O)Nc2ccc(Cl)cc2)cc1` (racemic) are 3.06 L/h/kg, 1.02 L/h/kg and 180%.
The corresponding values for `Cc1cc(NC(=O)[C@H]2CN(C)C[C@@H]2c2ccc(/C=C/C(=O)Nc3ccccc3N)cc2)ccc1Cl` (racemic) are 3.9 L/h/kg, 0.9 L/h/kg and 210%.
The corresponding values for `Cc1ccc(NC(=O)[C@H]2CN(C)C[C@@H]2c2ccc(/C=C/C(=O)Nc3ccccc3N)cc2)cc1` (racemic) are 3.72 L/h/kg, 0.9 L/h/kg and 260%.
In the case of `CN1C[C@H](C(=O)Nc2ccc(Cl)c(Cl)c2)[C@@H](c2ccc(/C=C/C(=O)Nc3ccccc3N)cc2)C1` (racemic), the values for the CLhep predicted at 1 µM in series [1] and in series [2] were 2.16 L/h/kg and 0.84 L/h/kg, respectively. The Activity in series [3] amounted to 160%.
Taken in the same sequence, the figures for `CN1C[C@H](C(=O)Nc2ccc(F)c(Br)c2)[C@@H](c2ccc(/C=C/C(=O)Nc3ccccc3N)cc2)C1` (racemic) were 2.58 L/h/kg, 0.9 L/h/kg and 200%.
Taken in the same sequence, the figures for `CN1C[C@H](C(=O)Nc2cccc(F)c2)[C@@H](c2ccc(/C=C/C(=O)Nc3ccccc3N)cc2)C1` (racemic) were 3.36 L/h/kg, 0.36 L/h/kg and 190%.
The corresponding values for `CN1C[C@H](C(=O)Nc2ccc(Cl)cc2F)[C@@H](c2ccc(/C=C/C(=O)Nc3ccccc3N)cc2)C1` (racemic) are 2.58 L/h/kg, 0.66 L/h/kg and 200%.
`Cc1ccc(NC(=O)[C@H]2CN(C)C[C@@H]2c2ccc(/C=C/C(=O)Nc3ccccc3N)cc2)cn1` (racemic): the CLhep predicted at 1 µM was 3.42 L/h/kg in series [1] and 0.48 L/h/kg in series [2]. In addition, in series [3], the Activity stood at 130%.
On to `CN1C[C@H](C(=O)Nc2ccc(Br)cc2)[C@@H](c2ccc(/C=C/C(=O)Nc3ccccc3N)cc2)C1` (racemic), for which the CLhep predicted at 1 µM in series [1] was 0.96 L/h/kg; in series [2], 0.18 L/h/kg. In addition, in series [3], the Activity was found to be 40%.
The corresponding values for `CN1C[C@H](C(=O)NC2CC2)[C@@H](c2ccc(/C=C/C(=O)Nc3ccccc3N)cc2)C1` (racemic) are 0.42 L/h/kg, 0.6 L/h/kg and 80%.
Regarding `CN1C[C@H](C(=O)Nc2ccc(F)cc2F)[C@@H](c2ccc(/C=C/C(=O)Nc3ccccc3N)cc2)C1` (racemic), the CLhep predicted at 1 µM in series [1] was 1.62 L/h/kg; in series [2], 0.72 L/h/kg. In series [3], the Activity was found to be 180%.
Regarding `CN1C[C@H](C(=O)Nc2ccc(Cl)cc2)[C@@H](c2ccc(/C=C/C(=O)Nc3ccccc3N)cc2)C1` (racemic), the Activity in series [3] is 240%.
